Assay results taken from ChEMBL document CHEMBL1687781, “Comparative biochemical and computational study of the role of naturally occurring mutations at Ambler positions 104 and 170 in GES β-lactamases” (Antimicrob Agents Chemother, 2010).
Values after ≈ are worked out from the molar mass of the structure shown.

Experiments:
[1] = Activity of Beta-lactamase GES-7 K104, G170 mutant
Outline: (§1)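 Purified GES enzymes, released by mild sonication in 20 mM Tris pH 8.0, then Q-Sepharose and S-Sepharose chromatography, >95% pure by SDS-PAGE, in 50 mM KPi pH 7.6. Protein measured by Bradford. β-Lactam substrates hydrolysed at various concentrations, 25°C, in 50 mM NaCl, 50 mM MOPS pH 7.0.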

[2] = Activity of Beta-lactamase GES-5 E104, S170 mutant; outline: as §1
[3] = Ratio of Kcat to Km for Beta-lactamase GES-2 E104, N170 mutant; outline: as §1
[4] = Activity of Beta-lactamase GES-13 K104, N170 mutant; outline: as §1
[5] = Ratio of Kcat to Km for Beta-lactamase GES-6 K104, S170 mutant; outline: as §1
[6] = Ratio of Kcat to Km for Beta-lactamase GES-7 K104, G170 mutant; outline: as §1
[7] = Activity of Beta-lactamase GES-1 E104, G170 mutant; outline: as §1
[8] = Ratio of Kcat to Km for Beta-lactamase GES-1 E104, G170 mutant; outline: as §1
[9] = Activity of Beta-lactamase GES-2 E104, N170 mutant; outline: as §1
[10] = Ratio of Kcat to Km for Beta-lactamase GES-13 K104, N170 mutant; outline: as §1
[11] = Ratio of Kcat to Km for Beta-lactamase GES-5 E104, S170 mutant; outline: as §1
[12] = Activity of Beta-lactamase GES-6 K104, S170 mutant; outline: as §1
[13] = tested on: Escherichia coli; assay: Antimicrobial activity against Escherichia coli DH5[alpha] transformed with pAC-ges1 plasmid encoding Beta-lactamase GES-7 K104, G170 mutant in presence of clavulanic acid at compound/inhibitor ratio of 2:1 by Etest method; format: functional
Outline: (§2)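 E. coli DH5α host, either untransformed or carrying pACYC184-based clones of the GES variant genes. MICs of penicillin–clavulanate combinations were read by Etest following the manufacturer's recommendations, with penicillin and inhibitor at a 2:1 ratio.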

[14] = tested on: Escherichia coli; assay: Antimicrobial activity against Escherichia coli DH5[alpha] in presence of clavulanic acid at compound/inhibitor ratio of 2:1 by Etest method; format: functional; outline: as §2
[15] = tested on: Escherichia coli; assay: Antimicrobial activity against Escherichia coli DH5[alpha] transformed with pAC-ges1 plasmid encoding Beta-lactamase GES-6 K104, S170 mutant in presence of clavulanic acid at compound/inhibitor ratio of 2:1 by Etest method; format: functional; outline: as §2
[16] = tested on: Escherichia coli; assay: Antimicrobial activity against Escherichia coli DH5[alpha] transformed with pAC-ges1 plasmid encoding Beta-lactamase GES-5 E104, S170 mutant in presence of clavulanic acid at compound/inhibitor ratio of 2:1; format: functional; outline: as §2
[17] = tested on: Escherichia coli; assay: Antimicrobial activity against Escherichia coli DH5[alpha] transformed with pAC-ges1 plasmid encoding Beta-lactamase GES-1 E104, G170 mutant in presence of clavulanic acid at compound/inhibitor ratio of 2:1 by Etest method; format: functional; outline: as §2
[18] = tested on: Escherichia coli; assay: Antimicrobial activity against Escherichia coli DH5[alpha] transformed with pAC-ges1 plasmid encoding Beta-lactamase GES-2 E104, N170 mutant in presence of clavulanic acid at compound/inhibitor ratio of 2:1 by Etest method; format: functional; outline: as §2
[19] = tested on: Escherichia coli; assay: Antimicrobial activity against Escherichia coli DH5[alpha] transformed with pAC-ges1 plasmid encoding Beta-lactamase GES-13 K104, N170 mutant in presence of clavulanic acid at compound/inhibitor ratio of 2:1 by Etest method; format: functional; outline: as §2
[20] = tested on: Escherichia coli; assay: Antimicrobial activity against Escherichia coli DH5[alpha] transformed with pAC-ges1 plasmid encoding Beta-lactamase GES-5 E104, S170 mutant by Etest method; format: functional
[21] = tested on: Escherichia coli; assay: Antimicrobial activity against Escherichia coli DH5[alpha] transformed with pAC-ges1 plasmid encoding Beta-lactamase GES-2 E104, N170 mutant by Etest method; format: functional
[22] = tested on: Escherichia coli; assay: Antimicrobial activity against Escherichia coli DH5[alpha] transformed with pAC-ges1 plasmid encoding Beta-lactamase GES-1 E104, G170 mutant by Etest method; format: functional
[23] = tested on: Escherichia coli; assay: Antimicrobial activity against Escherichia coli DH5[alpha] transformed with pAC-ges1 plasmid encoding Beta-lactamase GES-6 K104, S170 mutant by Etest method; format: functional
[24] = tested on: Escherichia coli; assay: Antimicrobial activity against Escherichia coli DH5[alpha] transformed with pAC-ges1 plasmid encoding Beta-lactamase GES-7 K104, G170 mutant by Etest method; format: functional
[25] = tested on: Escherichia coli; assay: Antimicrobial activity against Escherichia coli DH5[alpha] transformed with pAC-ges1 plasmid encoding Beta-lactamase GES-13 K104, N170 mutant by Etest method; format: functional
[26] = tested on: Escherichia coli; assay: Antimicrobial activity against Escherichia coli DH5[alpha] by Etest method; format: functional
[27] = Inhibition of Beta-lactamase GES-7 K104, G170 mutant preincubated for 5 mins before substrate addition using cephalothin substrate by spectrophotometry
[28] = Inhibition of Beta-lactamase GES-2 E104, N170 mutant preincubated for 5 mins before substrate addition using cephalothin substrate by spectrophotometry
[29] = Inhibition of Beta-lactamase GES-13 K104, N170 mutant preincubated for 5 mins before substrate addition using cephalothin substrate by spectrophotometry
[30] = Inhibition of Beta-lactamase GES-5 E104, S170 mutant preincubated for 5 mins before substrate addition using cephalothin substrate by spectrophotometry
[31] = Inhibition of Beta-lactamase GES-1 E104, G170 mutant preincubated for 5 mins before substrate addition using cephalothin substrate by spectrophotometry
[32] = Inhibition of Beta-lactamase GES-6 K104, S170 mutant preincubated for 5 mins before substrate addition using cephalothin substrate by spectrophotometry

| SMILES | Km [1] [µM] | kcat [1] [s⁻¹] | Km [2] [µM] | kcat [2] [s⁻¹] | kcat/Km [3] [M⁻¹ s⁻¹] | Km [4] [µM] | kcat [4] [s⁻¹] | kcat/Km [5] [M⁻¹ s⁻¹] | kcat/Km [6] [M⁻¹ s⁻¹] | kcat/Km [10] [M⁻¹ s⁻¹] | kcat/Km [11] [M⁻¹ s⁻¹] | Km [12] [µM] | kcat [12] [s⁻¹] | MIC [20] [µg/mL] | MIC [21] [µg/mL] | MIC [22] [µg/mL] | MIC [23] [µg/mL] | MIC [24] [µg/mL] | MIC [25] [µg/mL] | MIC [26] [µg/mL] | also measured |
| --- | --- | --- | --- | --- | --- | --- | --- | --- | --- | --- | --- | --- | --- | --- | --- | --- | --- | --- | --- | --- | --- |
| CC1(C)S[C@@H]2[C@H](NC(=O)Cc3ccccc3)C(=O)N2[C@H]1C(=O)O | 39 | 14.2 | 88.9 | 28.6 | 70000 | 139 | 13.5 | 420000 | 360000 | 100000 | 320000 | 64.2 | 27.2 |  |  |  |  |  |  |  | Km [7]: 120 µM; kcat [7]: 30.5 s⁻¹; kcat/Km [8]: 260000 M⁻¹ s⁻¹; Km [9]: 87.6 µM; kcat [9]: 5.75 s⁻¹ |
| CC1(C)S[C@@H]2[C@H](NC(=O)[C@H](N)c3ccc(O)cc3)C(=O)N2[C@H]1C(=O)O [AMOXICILLIN] |  |  |  |  |  |  |  |  |  |  |  |  |  |  |  |  |  |  |  |  | MIC [13]: 32 µg/mL; MIC [14]: 2 µg/mL; MIC [15]: 32 µg/mL; MIC [16]: 16 µg/mL; MIC [17]: 8 µg/mL; MIC [18]: 3 µg/mL; MIC [19]: 3 µg/mL |
| CC1(C)S[C@@H]2[C@H](NC(=O)[C@H](N)c3ccccc3)C(=O)N2[C@H]1C(=O)O [AMPICILLIN] |  |  |  |  |  |  |  |  |  |  |  |  |  | > 256 | > 256 | > 256 | > 256 | > 256 | > 256 |  |  |
| C[C@H]1[C@H](NC(=O)/C(=N\OC(C)(C)C(=O)O)c2csc(N)n2)C(=O)N1S(=O)(=O)O [AZTREONAM] | 241 | 45.5 |  |  |  | 405 | 35.6 |  | 190000 | 90000 |  |  |  | 0.032 (≈ 0.0735 µM) | 0.032 (≈ 0.0735 µM) | 0.094 (≈ 0.216 µM) | 0.094 (≈ 0.216 µM) | 2 (≈ 4.59 µM) | 2 (≈ 4.59 µM) |  |  |
| CO/N=C(\C(=O)N[C@@H]1C(=O)N2C(C(=O)O)=C(COC(C)=O)CS[C@H]12)c1csc(N)n1 [CEFOTAXIME] | 81.6 | 31.4 | 133 | 3.55 | 140000 | 63.4 | 69 | 50000 | 380000 | 1.09e+06 | 30000 | 95.6 | 5.1 | 0.125 (≈ 0.274 µM) | 0.75 (≈ 1.65 µM) | 1 (≈ 2.2 µM) | 0.125 (≈ 0.274 µM) | 1.5 (≈ 3.29 µM) | 3 (≈ 6.59 µM) | 0.032 (≈ 0.0703 µM) | Km [7]: 152 µM; kcat [7]: 56.8 s⁻¹; kcat/Km [8]: 370000 M⁻¹ s⁻¹; Km [9]: 261 µM; kcat [9]: 37.2 s⁻¹ |
| CO[C@@]1(NC(=O)Cc2cccs2)C(=O)N2C(C(=O)O)=C(COC(N)=O)CS[C@@H]21 [CEFOXITIN] |  |  | 221 | 7.5 |  |  |  | 150000 |  |  | 30000 | 82.3 | 12.1 | 16 (≈ 37.4 µM) | 3 (≈ 7.02 µM) | 3 (≈ 7.02 µM) | 48 (≈ 112 µM) | 3 (≈ 7.02 µM) | 3 (≈ 7.02 µM) | 2 (≈ 4.68 µM) |  |
| CC(C)(O/N=C(\C(=O)N[C@@H]1C(=O)N2C(C(=O)[O-])=C(C[n+]3ccccc3)CS[C@H]12)c1csc(N)n1)C(=O)O [CEFTAZIDIME] | 69.2 | 132 | 135 | 0.24 | 2000 | 229 | 30.4 | 63000 | 1.9e+06 | 130000 | 2000 | 149 | 9.3 | 0.75 (≈ 1.37 µM) | 0.5 (≈ 0.915 µM) | 8 (≈ 14.6 µM) | 4 (≈ 7.32 µM) | > 256 | 32 (≈ 58.5 µM) | 0.12 (≈ 0.22 µM) | Km [7]: 137 µM; kcat [7]: 10.5 s⁻¹; kcat/Km [8]: 77000 M⁻¹ s⁻¹; Km [9]: 98.2 µM; kcat [9]: 0.21 s⁻¹ |
| O=C(O)[C@H]1/C(=C/CO)O[C@@H]2CC(=O)N21 [CLAVULANIC ACID] |  |  |  |  |  |  |  |  |  |  |  |  |  |  |  |  |  |  |  |  | IC50 [27]: 800 nM; IC50 [28]: 80 nM; IC50 [29]: 90 nM; IC50 [30]: 500 nM; IC50 [31]: 100 nM; IC50 [32]: 1700 nM |
| C[C@@H](O)[C@H]1C(=O)N2C(C(=O)O)=C(SCCNC=N)C[C@H]12 [IMIPENEM ANHYDROUS] |  |  | 1.27 | 0.332 | 20000 | 3.1 | 0.009 | 42000 |  | 3000 | 260000 | 3.92 | 0.166 | 1.5 (≈ 5.01 µM) | 0.5 (≈ 1.67 µM) | 0.25 (≈ 0.835 µM) | 0.5 (≈ 1.67 µM) | 0.125 (≈ 0.418 µM) | 0.25 (≈ 0.835 µM) | 0.064 (≈ 0.214 µM) | Km [7]: 1.2 µM; kcat [7]: 0.006 s⁻¹; kcat/Km [8]: 5000 M⁻¹ s⁻¹; Km [9]: 0.87 µM; kcat [9]: 0.016 s⁻¹ |
| C[C@@H](O)[C@H]1C(=O)N2C(C(=O)O)=C(S[C@@H]3CN[C@H](C(=O)N(C)C)C3)[C@H](C)[C@H]12 [MEROPENEM] |  |  |  |  |  |  |  |  |  |  |  |  |  | 0.094 (≈ 0.245 µM) | 0.032 (≈ 0.0834 µM) | 0.016 (≈ 0.0417 µM) | 0.047 (≈ 0.123 µM) | 0.016 (≈ 0.0417 µM) | 0.023 (≈ 0.06 µM) | 0.008 (≈ 0.0209 µM) |  |
| CC1(C)[C@H](C(=O)O)N2C(=O)C[C@H]2S1(=O)=O [SULBACTAM] |  |  |  |  |  |  |  |  |  |  |  |  |  |  |  |  |  |  |  |  | IC50 [28]: 500 nM; IC50 [29]: 300 nM; IC50 [30]: 4500 nM; IC50 [31]: 1500 nM; IC50 [32]: 8000 nM |
| C[C@]1(Cn2ccnn2)[C@H](C(=O)O)N2C(=O)C[C@H]2S1(=O)=O [TAZOBACTAM] |  |  |  |  |  |  |  |  |  |  |  |  |  |  |  |  |  |  |  |  | IC50 [27]: 60 nM; IC50 [28]: 30 nM; IC50 [29]: 40 nM; IC50 [30]: 500 nM; IC50 [31]: 30 nM; IC50 [32]: 500 nM |
